Results gathered from unrelated publications.
Each line is one published result; the experiments were not run side by side.
Cell line: A549
Read-out: cell growth or viability

`CCCCCCCCCC#CCCCCC(=O)O` has an IC50 of 16 µM (MTS; 24 h).
For `O=C1OC2(c3ccccc31)c1cc(Br)c(O)c(Br)c1Oc1c2cc(Br)c(O)c1Br`, the CC50 was over 200 µM (CCK-8; 48 h).
The GI50 of `CCOC(=O)C1CCN(C(=O)c2ccc(N(CC)Cc3cnc4nc(N)nc(N)c4n3)cc2)CC1` is reported as 4380 nM (ATP luminescence).
For `CC(C)=CCc1c(O)c(CC=C(C)C)c2occ(-c3ccc(O)cc3)c(=O)c2c1O`, the viability was 121% (MTT; 100 µg/mL).
`Nc1nc(N)c2nc(CNc3cccc4ccccc34)cnc2n1` has a GI50 of 1290 nM (ATP luminescence).
`O=C1OC2(c3ccccc31)c1ccc(O)c(Cl)c1Oc1c2ccc(O)c1Cl` gave a CC50 of over 200 µM (CCK-8; 48 h).
`COc1ccc(S(=O)(=O)ON=C2C=C(C)C(=O)C(C)=C2)cc1` gave a CC50 of over 30 µM.
`O=C(O)CCCCC#CCCCC1CCCCC1` has an IC50 of 40 µM (MTS; 24 h).
`O=C1OC2(c3ccc(O)cc3Oc3cc(O)ccc32)c2ccccc21` has a CC50 of over 200 µM (CCK-8; 48 h).
`C=C(C)C(CC=C(C)C)Cc1c(O)cc(OC)c2c1O[C@H](c1ccc(O)cc1O)CC2=O` (single isomer, unassigned; (-)) gave an IC50 of 50.5 µM (MTT).
`COc1cc2oc(-c3ccc(O)cc3O)c(CC=C(C)C)c(=O)c2c(O)c1/C=C/C(C)C` gave a CC50 of 38 µM (crystal violet; 72 h).
`C=C(C)[C@H](CC=C(C)C)Cc1c(O)cc(O)c2c1O[C@H](c1ccccc1O)CC2=O` gave an IC50 of 36.1 µM (MTT; 48 h).
The IC50 of `O=C(O)CCCCC#CCCCCCCCCCc1ccccc1` is reported as 18 µM (MTS; 24 h).
`O=C1OC2(c3ccccc31)c1ccc(O)c(Br)c1Oc1c2ccc(O)c1Br` gave a CC50 of over 200 µM (CCK-8; 48 h).
`CCN(Cc1cnc2nc(N)nc(N)c2n1)c1ccc(C(=O)c2ccccc2)cc1` has a GI50 of 230 nM (ATP luminescence).
